Measurements as given in ChEMBL document CHEMBL4118144, “Design, Synthesis, and Testing of Potent, Selective Hepsin Inhibitors via Application of an Automated Closed-Loop Optimization Platform” (J Med Chem, 2018).

Experiments:
[1] = target: Dipeptidyl peptidase 4 (Homo sapiens) (UniProt P27487); assay: Inhibition of recombinant full length human dipeptidyl peptidase 4 using GP-AMC as substrate at 10 uM after 10 mins by fluorescence spectrophotometric method relative to control
Summary of the method: (§1)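 Panel of ten serine proteases; percent inhibition read at compound concentrations of 1 µM and 10 µM, each value the mean of 2 experiments.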

[2] = target: T1, Hepatocyte growth factor activator serine protease (Homo sapiens) (UniProt Q04756); assay: Inhibition of C-terminal 10-His tagged recombinant human HGFA (Gln36 to Ser655 residues) expressed in mouse […] cells 1 uM after 15 mins by fluorescence assay relative to control; type: cell-based
T1 sequence (whole entry): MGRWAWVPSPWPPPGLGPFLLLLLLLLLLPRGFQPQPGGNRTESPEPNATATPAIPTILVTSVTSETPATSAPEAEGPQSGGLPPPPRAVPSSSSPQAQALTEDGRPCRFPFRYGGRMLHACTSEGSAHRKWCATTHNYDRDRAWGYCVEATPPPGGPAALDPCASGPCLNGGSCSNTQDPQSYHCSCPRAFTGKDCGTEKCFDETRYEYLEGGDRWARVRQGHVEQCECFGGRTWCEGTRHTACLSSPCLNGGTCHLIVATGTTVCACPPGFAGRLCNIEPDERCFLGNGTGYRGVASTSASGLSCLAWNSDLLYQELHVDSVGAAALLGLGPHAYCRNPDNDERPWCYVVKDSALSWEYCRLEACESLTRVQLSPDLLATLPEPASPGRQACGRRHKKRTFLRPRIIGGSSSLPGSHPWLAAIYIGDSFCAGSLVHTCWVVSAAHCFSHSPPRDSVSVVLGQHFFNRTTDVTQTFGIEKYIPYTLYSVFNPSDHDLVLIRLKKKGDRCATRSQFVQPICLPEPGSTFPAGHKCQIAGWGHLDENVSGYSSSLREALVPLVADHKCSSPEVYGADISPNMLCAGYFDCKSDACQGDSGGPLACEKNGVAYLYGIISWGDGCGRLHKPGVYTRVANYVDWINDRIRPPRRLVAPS

Tryptase (Homo sapiens) = Tryptase (Homo sapiens) (UniProt Q9BZJ3+Q15661+Q9NRR2); assay: Inhibition of recombinant full length human tryptase usingZ-Gly-Pro-Arg-AMC as substrate at 1 uM after 60 mins by fluorescence spectrophotometric method relative to control; type: protein assay; summary of the method: as §1
Serine protease hepsin [3] = target: Serine protease hepsin (Homo sapiens, UniProt P05981, D161E/R162K); assay: Inhibition of recombinant C-terminal His10-tagged human Hepsin (R45 to […] residues) D161E/ R162K double mutant expressed in mouse NS0 cells using Boc-QRR-AMC as substrate after 15 mins by manual fluorescence assay
HepG2 = assay: Cytotoxicity against human HepG2 cells assessed as reduction in cell viability after 48 hrs by CellTiter-Blue/CytoTox-ONE-based assay; conditions: HepG2, 48 h
Summary of the method: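 Human Hep-G2 cells were exposed to compound at concentrations up to 10 µM. The value is reported as viable-50 (µM), the concentration at which 50% of cells remain viable.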

[4] = target: T2, Suppressor of tumorigenicity 14 protein (Homo sapiens) (UniProt Q9Y5Y6); assay: Inhibition of matriptase (unknown origin) using BOC-QAR-AMC as substrate at 1 uM after 15 mins by fluorescence assay relative to control; summary of the method: as §1
T2 sequence (whole entry): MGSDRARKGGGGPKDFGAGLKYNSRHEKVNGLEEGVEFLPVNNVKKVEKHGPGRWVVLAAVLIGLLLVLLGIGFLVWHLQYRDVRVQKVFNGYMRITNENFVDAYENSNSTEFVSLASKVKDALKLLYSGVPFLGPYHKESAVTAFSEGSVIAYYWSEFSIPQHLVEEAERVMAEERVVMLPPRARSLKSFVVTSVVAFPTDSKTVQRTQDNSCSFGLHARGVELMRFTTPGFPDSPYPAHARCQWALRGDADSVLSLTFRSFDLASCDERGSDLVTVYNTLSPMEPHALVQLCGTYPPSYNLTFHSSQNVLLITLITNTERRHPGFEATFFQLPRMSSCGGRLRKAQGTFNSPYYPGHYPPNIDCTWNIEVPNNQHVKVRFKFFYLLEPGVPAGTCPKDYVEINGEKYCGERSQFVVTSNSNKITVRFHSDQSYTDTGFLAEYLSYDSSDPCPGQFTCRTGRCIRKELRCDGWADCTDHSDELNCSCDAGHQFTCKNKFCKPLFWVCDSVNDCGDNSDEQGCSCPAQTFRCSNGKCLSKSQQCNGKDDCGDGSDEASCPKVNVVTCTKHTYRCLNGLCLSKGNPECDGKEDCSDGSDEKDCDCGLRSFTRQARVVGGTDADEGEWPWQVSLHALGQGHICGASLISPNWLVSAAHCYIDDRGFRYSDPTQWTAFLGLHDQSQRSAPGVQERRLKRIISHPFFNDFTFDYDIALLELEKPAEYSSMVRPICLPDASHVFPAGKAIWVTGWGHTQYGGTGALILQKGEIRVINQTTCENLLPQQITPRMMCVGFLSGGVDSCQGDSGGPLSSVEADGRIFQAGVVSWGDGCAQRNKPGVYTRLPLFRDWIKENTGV

Serine protease hepsin [5] = target: Serine protease hepsin (Homo sapiens, UniProt P05981); assay: Inhibition of doxycycline induced Hepsin in human MCF10A cells using Boc-QRR-AMC as substrate preincubated for 24 hrs followed by doxycycline induction for 24 hrs and subsequent addition of substrate by fluorescence assay; type: cell-based
Serine protease hepsin (Homo sapiens, UniProt P05981), sequence (P05981 1-162 limits assumed): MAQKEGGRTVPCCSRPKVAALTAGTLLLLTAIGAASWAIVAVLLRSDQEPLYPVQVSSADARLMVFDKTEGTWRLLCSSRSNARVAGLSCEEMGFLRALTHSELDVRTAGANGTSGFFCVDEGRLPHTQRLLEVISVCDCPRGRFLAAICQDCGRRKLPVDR
Serine protease hepsin (Homo sapiens, UniProt P05981), sequence (P05981 163-417 limits assumed): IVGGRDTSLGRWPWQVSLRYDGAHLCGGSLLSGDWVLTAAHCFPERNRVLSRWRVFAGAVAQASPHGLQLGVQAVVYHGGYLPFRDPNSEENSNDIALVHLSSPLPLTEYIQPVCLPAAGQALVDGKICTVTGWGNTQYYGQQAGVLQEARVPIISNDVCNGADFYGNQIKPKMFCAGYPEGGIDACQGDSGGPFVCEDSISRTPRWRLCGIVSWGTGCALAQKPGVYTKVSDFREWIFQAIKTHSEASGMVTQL

[6] = target: Dipeptidyl peptidase 4 (Homo sapiens) (UniProt P27487); assay: Inhibition of recombinant full length human dipeptidyl peptidase 4 using GP-AMC as substrate at 1 uM after 10 mins by fluorescence spectrophotometric method relative to control; summary of the method: as §1
[7] = target: T3, Cathepsin G (Homo sapiens) (UniProt P08311); assay: Inhibition of human cathepsin G using Suc-Ala-Ala-Pro-Phe-AMC as substrate at 1 uM after 30 mins by fluorescence spectrophotometric method relative to control; summary of the method: as §1
T3 sequence (whole entry): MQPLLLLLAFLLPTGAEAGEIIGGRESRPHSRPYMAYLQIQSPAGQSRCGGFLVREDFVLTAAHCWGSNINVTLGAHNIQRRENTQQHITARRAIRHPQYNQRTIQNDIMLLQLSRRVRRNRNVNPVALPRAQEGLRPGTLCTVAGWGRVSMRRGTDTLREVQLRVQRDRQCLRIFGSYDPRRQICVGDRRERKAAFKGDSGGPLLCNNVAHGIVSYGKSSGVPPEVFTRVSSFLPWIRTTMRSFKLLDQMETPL

[8] = Half life in mouse liver microsomes at 3 uM preincubated for 5 mins followed by NADPH addition by LC-MS/MS analysis; type: ADME, microsome
Trypsin (Homo sapiens) = Trypsin (Homo sapiens) (UniProt P07477+P07478+P35030); assay: Inhibition of human trypsin using Z-Gly-Pro-Arg-AMC as substrate at 1 uM after 60 mins by fluorescence spectrophotometric method relative to control; type: protein assay; summary of the method: as §1

Dipeptidyl peptidase 4 (Homo sapiens), sequence (P27487 whole entry, looked up): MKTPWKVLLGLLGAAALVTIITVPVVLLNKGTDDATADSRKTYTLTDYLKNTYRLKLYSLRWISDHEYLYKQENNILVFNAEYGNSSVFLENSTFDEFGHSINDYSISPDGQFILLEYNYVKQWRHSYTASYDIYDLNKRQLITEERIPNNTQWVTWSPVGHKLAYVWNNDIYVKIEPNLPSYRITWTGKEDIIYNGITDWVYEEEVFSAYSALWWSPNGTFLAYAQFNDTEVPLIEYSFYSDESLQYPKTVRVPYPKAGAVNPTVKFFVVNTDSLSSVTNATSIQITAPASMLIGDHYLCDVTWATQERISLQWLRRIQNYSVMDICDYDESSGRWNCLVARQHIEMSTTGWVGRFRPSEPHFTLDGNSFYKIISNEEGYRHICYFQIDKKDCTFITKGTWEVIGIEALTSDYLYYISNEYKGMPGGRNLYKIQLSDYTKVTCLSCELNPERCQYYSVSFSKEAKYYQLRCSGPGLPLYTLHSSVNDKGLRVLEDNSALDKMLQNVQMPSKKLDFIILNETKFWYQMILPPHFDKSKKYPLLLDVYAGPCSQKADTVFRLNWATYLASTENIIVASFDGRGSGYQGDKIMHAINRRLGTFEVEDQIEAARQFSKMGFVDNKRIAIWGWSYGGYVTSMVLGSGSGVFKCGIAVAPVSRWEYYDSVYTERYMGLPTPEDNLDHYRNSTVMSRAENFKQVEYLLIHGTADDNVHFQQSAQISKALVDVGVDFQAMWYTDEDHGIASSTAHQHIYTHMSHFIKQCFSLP

SMILES	inhibition [1]	inhibition [2]	inhibition (Tryptase (Homo sapiens))	IC50 (Serine protease hepsin [3])	IC50 (HepG2)	inhibition [4]	IC50 (Serine protease hepsin [5])	inhibition [6]	inhibition [7]	half-life at 3 µM [8]	inhibition (Trypsin (Homo sapiens))
Cc1ccc(S(=O)(=O)N[C@@H](C(=O)Nc2ccc(C(=N)N)cc2)C2CCCCC2)cc1	< 10%	18%	52%	38 to 70 nM	> 10000 nM	< 10%	990 nM	< 10%	< 10%	1.23 h	83%
N=C(N)c1ccc(NC(=O)[C@H](NS(=O)(=O)c2ccc(F)cc2)C2CCCCC2)cc1	< 10%	10%	40%	190 nM	> 10000 nM	< 10%	1290 nM	< 10%	< 10%	0.8 h	77%
Cc1ccc(S(=O)(=O)N[C@@H](C(=O)Nc2ccc(C(=N)N)cc2)c2ccccc2)cc1	< 10%	16%	27%	22 nM	> 10000 nM	< 10%	100 nM	< 10%	< 10%	1.8 h	54%
